{"data": "Published values from different studies", "target": "Casein kinase I isoform gamma-1 (CSNK1G1, Homo sapiens, UniProt Q9HCP0)", "note": "Protocols differ between the studies behind these lines."}
{"Compound": "COc1cnc(Nc2cccc(S(N)(=O)=O)c2)nc1N1CCN(c2ccccc2)CC1", "assay": "binding, competition with immobilised ligand", "setting": "1 µM", "remaining binding": "100%"}
{"Compound": "O=C(NS(=O)(=O)c1ccc(NCC2CCOCC2)c([N+](=O)[O-])c1)c1ccc(N2CCN(Cc3ccc(C(F)(F)F)cc3-c3ccc(Cl)cc3)CC2)cc1Oc1cnc2[nH]ccc2c1", "assay": "cell-free assay, competition with immobilised ligand", "setting": "1 µM", "remaining binding": "95%"}
{"Compound": "O=C(c1ccc(Nc2ncc(Cl)c(-c3ccc(Cl)s3)n2)cc1)N1CCC(N2CCCC2)CC1", "assay": "binding, competition with immobilised ligand", "setting": "1 µM", "remaining binding": "80%"}
{"Compound": "COc1ncc2cc3ccccc3nc2c1C#N", "assay": "cell-free assay, competition with immobilised ligand", "setting": "5 µM", "remaining binding": "100%"}
{"Compound": "CCN1CCN(Cc2ccc(C(=O)Nc3ccc(C)c(Oc4ccc5c(c4)CC(=O)N5)c3)cc2C(F)(F)F)CC1", "assay": "binding, competition with immobilised ligand", "setting": "1 µM", "remaining binding": "100%"}
{"Compound": "O=C(c1ccc(Nc2nccc(-c3cc4ccccc4s3)n2)cc1)N1CCC(N2CCCC2)CC1", "assay": "binding, competition with immobilised ligand", "setting": "1 µM", "remaining binding": "88%"}
{"Compound": "COc1cccc(CNC(=O)c2nc3scc(COCc4ccc(C(=O)O)cc4)c3c(=O)[nH]2)c1", "assay": "cell-free assay, competition with immobilised ligand", "setting": "1 µM", "remaining binding": "100%"}
{"Compound": "FC(F)(F)Oc1cccc(-c2cnc3ccc(-c4ccncc4)nn23)c1", "assay": "cell-free assay, competition with immobilised ligand", "setting": "5 µM", "remaining binding": "67%"}
{"Compound": "CN(C)c1ncc(F)c(-c2cnn3ncccc23)n1", "assay": "binding", "setting": "1 µM", "remaining binding": "74%"}
{"Compound": "O=C(NCC1CCOCC1)c1n[nH]cc1NC(=O)c1c(F)cccc1F", "assay": "binding, competition with immobilised ligand", "setting": "1 µM", "remaining binding": "78%"}
{"Compound": "CC1CCCN1c1nccc(-c2cnn3ncccc23)n1 (stereo not drawn)", "assay": "binding", "setting": "1 µM", "remaining binding": "100%"}
{"Compound": "CCC(=O)N[C@H]1CC[C@@H](C(=O)N(C)c2ccc(-c3nc4ccccc4o3)cc2)C1", "assay": "cell-free assay, competition with immobilised ligand", "setting": "1 µM", "remaining binding": "90%"}
{"Compound": "N[C@@H]1CCN(c2nccc(-c3cnn4ncccc34)n2)C1", "assay": "binding", "setting": "1 µM", "remaining binding": "100%"}
{"Compound": "CO[C@@H](C)c1c(Nc2ccc([C@H](N(C)C(=O)C3CCS(=O)(=O)CC3)C(F)(F)F)cc2)cnc2cc(Cl)nn12", "assay": "cell-free assay, competition with immobilised ligand", "setting": "1 µM", "remaining binding": "100%"}
{"Compound": "C[C@@H]1CCN(c2nccc(-c3cnn4ncccc34)n2)C1", "assay": "binding", "setting": "1 µM", "remaining binding": "87%"}
{"Compound": "C[C@@H]1CN(c2cc(-c3nn(C)c4ccc(OC5(C)CC5)cc34)ncn2)C[C@H](C)O1", "assay": "cell-free assay, competition with immobilised ligand", "setting": "1 µM", "remaining binding": "89%"}
{"Compound": "CN(c1nccc(-c2cnn3ncccc23)n1)C1CC1", "assay": "binding", "setting": "1 µM", "remaining binding": "100%"}
{"Compound": "O=C(NCCCN1CCOCC1)c1ccc(Nc2nccc(-c3cc4ccccc4s3)n2)cc1", "assay": "binding, competition with immobilised ligand", "setting": "1 µM", "remaining binding": "81%"}
